# Screening results deposited in PubChem by Sanford-Burnham Center for Chemical Genomics.
# EBI2 antag = antagonists of human EBI2 receptor; P32249; EBI2 beta-arrestin recruitment, luminescence, 7a,25-OHC stimulated; inhibition, % at 5 µM; actives 0.81% (n = 360,000); AID 651636; in the data active = inhibition above about 38%;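 also: enzyme fragment complementation signal reports receptor beta-arrestin coupling in cells; 0% = agonist plus DMSO wells and 100% = wells without agonist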
# Target sequence (P32249 whole entry, looked up, the tested form may be a part): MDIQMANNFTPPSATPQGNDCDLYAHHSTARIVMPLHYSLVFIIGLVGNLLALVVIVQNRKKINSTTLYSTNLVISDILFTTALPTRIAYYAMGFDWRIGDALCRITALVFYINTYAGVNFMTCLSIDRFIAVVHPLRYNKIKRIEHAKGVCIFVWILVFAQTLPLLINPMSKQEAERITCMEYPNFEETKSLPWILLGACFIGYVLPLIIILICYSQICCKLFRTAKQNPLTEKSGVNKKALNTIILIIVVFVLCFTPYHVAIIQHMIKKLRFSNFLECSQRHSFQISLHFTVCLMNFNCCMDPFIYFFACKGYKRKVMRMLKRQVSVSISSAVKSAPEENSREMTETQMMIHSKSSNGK
# hiPSC survival = enhancers of human iPSC single-cell survival; actives 0.044% (n = 360,000); survival enhancement, % at 20 µM; AID 602274; hiPSC single-cell survival, ATPlite luminescence; 100% = ROCK inhibitor wells, 0% = DMSO; in the data active = survival enhancement above about 18%;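 also: cells exposed to compounds for 16 hours before the ATP read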
# APJ agonist = activates the human apelin receptor APJ; CHO-K1 APJ PathHunter beta-arrestin, luminescence; 0% DMSO wells, 100% apelin; activation, % at 20 µM; actives 0.11% (n = 330,000);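 active = activation more than six SD over the plate average, tested at 20 µM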;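 also: 0% = DMSO alone and 100% = apelin-13 at 10 nM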
#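 Assay system: CHO-K1 cells stably expressing ProLink-tagged human APJ and arrestin–beta-gal acceptor. Compound dosing: 20 µM single point, 1% DMSO. Times: 16-18 h seeding, 90 min dark compound exposure, 60 min detection. Detection: beta-gal luminescence. Evaluation: APJ–arrestin association signal. Controls: negative DMSO alone, positive Apelin-13 at 10 nM.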
# APJ antagonist = antagonists of human APJ apelin receptor; AID 2521; P35414; CHO-K1 APJ beta-arrestin complementation, luminescence; inhibition, % at 20 µM; actives 0.32% (n = 330,000);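 active = inhibition above about 40% at 20 µM, limit read from the data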;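 also: cells challenged with 10 nM apelin-13 agonist together with compound; plate controls were apelin-13 plus DMSO wells for no effect and DMSO wells lacking apelin-13 for full effect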
# CCR6 antag = blocks CCL20-driven beta-arrestin recruitment at human CCR6; P51684; CHO-K1 CCR6 PathHunter beta-arrestin, luminescence, CCL20-stimulated; inhibition, % at 20 µM; actives 0.49% (n = 340,000);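 active = compounds whose inhibition of the agonist-driven luminescence signal at 20 µM reaches about 50%, limit read from the data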;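 also: cells stimulated with CCL20 at 14 nM final; plate controls were DMSO with CCL20 for no effect and DMSO without agonist for full effect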
# CXCR6 block = inhibitors of human CXCR6 receptor | O00574 | CHO-K1 PathHunter CXCR6 beta-arrestin, luminescence | inhibition, % at 20 µM | actives 0.36% (n = 360,000); in the data active = inhibition above about 34%, passing the limit was not always enough;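 also: antagonist mode with CXCL16 agonist at 10 nM final; 0% = 10 nM CXCL16 with DMSO and 100% = unstimulated wells without agonist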
# Target sequence (O00574 whole entry, looked up): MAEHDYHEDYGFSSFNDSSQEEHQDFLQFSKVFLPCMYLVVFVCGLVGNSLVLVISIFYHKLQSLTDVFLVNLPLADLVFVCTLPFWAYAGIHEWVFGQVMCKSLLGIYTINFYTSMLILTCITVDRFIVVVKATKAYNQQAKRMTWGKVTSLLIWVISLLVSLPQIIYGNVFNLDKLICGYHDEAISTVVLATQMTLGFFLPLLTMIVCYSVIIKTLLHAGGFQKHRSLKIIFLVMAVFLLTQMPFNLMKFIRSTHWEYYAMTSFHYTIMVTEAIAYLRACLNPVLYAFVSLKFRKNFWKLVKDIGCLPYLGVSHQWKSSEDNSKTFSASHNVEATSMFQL
# * hit, by the source's call; / = no result shown. Most compounds without a hit are left out; they make up all but 1.5% or so of the library.
SMILES,EBI2 antag,hiPSC survival,APJ agonist,APJ antagonist,CCR6 antag,CXCR6 block
C/C(=C\C(=O)c1ccc(Br)cc1)NNC(=O)c1ccccc1,6.1,0.4,-7.9,35.1,64.8*,29.4
COc1ccc(OC)c(C2CC(=O)N3CN(c4cccc(Cl)c4C)CSC3=C2C#N)c1 (stereo not drawn),9.1,1.4,-1.1,0.0,3.2,-3.6
O=[N+]([O-])c1cc(Cl)cc(/C=N\Nc2ccccn2)c1O,31.8,-0.5,-6.6,19.8,73.7*,78.4*
COC12CC(=O)C(C(C)=O)=C(O)C1(C)c1c(O)c(C)c(O)c(C(C)=O)c1O2 (stereo not drawn),1.2,0.1,/,/,/,2.4
Cc1cccc(OCC(=O)NCC(=O)N/N=C/c2cc(Br)cc(Br)c2O)c1,-0.8,0.9,-2.7,22.2,10.4,45.4*
NC(=O)c1ccc(NC(=O)CNC(=O)c2sc3ccccc3c2Cl)cc1,-10.7,0.3,-2.0,5.7,-0.5,-4.5
COc1ccc(/C=C/C(=O)c2ccc(Cl)s2)cc1O,12.8,-3.6,-2.1,2.6,26.5,13.7
NC(=O)C1CN(C(=O)c2cccc(S(=O)(=O)N3CCc4ccccc43)c2)c2ccccc2O1 (stereo not drawn),6.1,0.5,-3.4,5.0,16.4,-3.9
COC(=O)C1CN(S(=O)(=O)c2ccc(C)cc2)CCN1S(=O)(=O)c1ccc(C)cc1 (stereo not drawn),54.6*,-3.9,-3.2,12.3,8.0,1.9
Cc1coc2cc3oc(=O)c(CCC(=O)N4CCC(C(=O)O)(c5ccccc5)CC4)c(C)c3cc12,-0.5,-0.3,-3.8,-29.1,6.3,-0.4
COc1ccc(NC(=O)c2ccc(N3C(=O)C4CC=C(C)CC4C3=O)cc2)c(OC)c1 (stereo not drawn),5.4,-0.4,-0.7,11.5,1.8,7.4
Clc1cccc(Cc2c(C3CCCCC3)nc3ccc(Br)cn23)c1,14.6,0.8,/,/,/,11.7
C[C@@H]1CN([C@H](C)CO)S(=O)(=O)c2ccc(C#Cc3ccccc3F)cc2O[C@H]1CN(C)C(=O)c1ccc2c(c1)OCO2,-35.8,-2.2,/,/,/,8.3
Cc1cccc(C2CC3(CC(C)(C)NC(=S)N3)Oc3cc(O)ccc32)c1 (stereo not drawn),0.4,-1.0,-0.7,10.1,18.1,14.5
O=C(/C(=C\c1ccccc1)c1nc2ccccc2[nH]1)c1ccc(Cl)cc1,47.9*,-1.3,4.2,7.9,18.9,7.9
O=C(c1noc2c1CSc1ccccc1-2)N1CCN(c2ccc(Cl)cc2)CC1,24.5,-0.6,-4.6,-23.8,14.1,4.7
Fc1cccc(NC(=S)NNc2c3ccccc3nc3ccccc23)c1,-3.2,-0.9,/,/,55.8*,37.8
CC(=O)NC(c1ccc(C)cc1)c1cc([N+](=O)[O-])c2cccnc2c1O (stereo not drawn),14.4,-1.3,-3.5,5.6,/,48.0*
O=C(Nc1ccccc1C(F)(F)F)c1ccc(CN2CCC(Cc3ccccc3)CC2)cc1,0.2,-1.8,-3.8,3.0,4.3,16.4
COc1ccc(C(=O)/C=C/C(=O)N(CC(=O)NC2CCCCC2)Cc2ccc(F)cc2)c(O)c1,29.9,-3.9,/,/,97.5*,59.7*
CN(C)C(=S)N=c1ssc(=S)n1Cc1ccccc1,11.7,-0.8,/,/,50.7*,19.0
COc1cc(/C=C/C(=O)/C=C(O)/C=C/c2ccc(O)c(OC)c2)ccc1O,-4.4,-3.2,-8.4,4.0,54.4*,33.3
O=[N+]([O-])c1cccc(/C=N\N=C2c3ccccc3-c3ccccc32)c1O,-4.5,-1.9,-9.7,54.2*,69.3*,43.4*
CC(=O)Nc1ccc(NC(=O)c2csc([C@@H]3O[C@H](CO)[C@H](O)[C@H](O)[C@H]3O)n2)cc1,-6.3,4.7,/,/,/,5.9
C#CCOCCOCCOCCNc1nc(N2CCN(C(=O)CCCCCCCCCCNC(=O)[C@H]([C@@H](C)CC)n3cc(CCCCN=C(N)N)nn3)CC2)nc(N2CCN(C(=O)CCCCCCCCCCNC(=O)[C@H](CCCN=C(N)N)n3cc(C[C@@H](C)CC)nn3)CC2)n1,/,/,73.3*,34.8,/,/
SMILES,EBI2 antag,hiPSC survival,APJ agonist,APJ antagonist,CCR6 antag,CXCR6 block
O=[N+]([O-])c1ccc(Sc2cccc[n+]2[O-])c2nonc12,58.1*,0.1,/,/,115.3*,109.5*
Cc1ccc(NS(=O)(=O)c2c(C)ccc3nsnc23)c([N+](=O)[O-])c1,7.3,0.2,-3.6,-7.0,15.2,14.2
COC1=C(OC)C(=O)C(Sc2ccc3ccccc3c2)=CC1=O,-1.1,3.5,/,/,/,72.0*
Cc1c(C(=O)N(C)C)sc2nc(-c3ccccn3)[nH]c(=O)c12,-6.0,-0.8,-7.6,5.3,28.8,-4.3
COc1cc(/C=C2\COC/C(=C\c3cc(OC)c(OC)c(OC)c3)C2=O)cc(OC)c1OC,44.8*,6.9,/,/,55.3*,38.7*
Cc1ccc(CNc2oc(COc3ccccc3Cl)nc2C#N)cc1,47.1*,3.5,2.1,-9.8,5.3,5.5
C=C(CN(C)C)C(=O)c1cc(C)ccc1C,2.1,-0.5,/,/,108.1*,96.4*
NC(N)=N/N=C/c1cccc([N+](=O)[O-])c1O,-7.7,1.3,-4.4,14.7,19.1,13.7
C/C(=N/NC(=O)c1ccncc1)C1=C(O)CC(C)(C)CC1=O,-8.1,-0.2,-1.4,-0.3,5.2,25.0
Cc1ccc(-c2csc3nc4c5ccccc5c(NCCCN5CCOCC5)nn4c(=O)c23)cc1,/,/,-2.3,11.9,/,/
N#CC(C#N)=C1C=CC=CN1/C(=C\c1ccccc1)C(=O)c1cccs1,-10.1,-2.5,-3.5,24.0,87.2*,9.0
Cc1ccccc1CS(=O)(=O)c1nnc([C@H](CC(C)C)NC(=O)OC(C)(C)C)o1,13.0,-1.3,-1.4,30.5,53.3*,26.7
Cc1cccc(N2CC(C(=O)Nc3nnc(SCC(=O)N4CCOCC4)s3)CC2=O)c1 (stereo not drawn),-3.4,0.4,-3.5,9.6,-27.5,-0.2
CN(C(=O)COC(=O)c1ccc(Cl)s1)C1(C#N)CCCCC1,6.3,-0.5,0.7,-13.3,12.9,7.1
O=C(COC(=O)c1ccc(OC(F)F)cc1)Nc1cccc(S(=O)(=O)NC2=NCCC2)c1,0.4,0.3,-4.1,5.1,6.7,-4.3
Cc1cc(S(=O)(=O)N2CCCCC2)ccc1OCC(=O)N1CCOCC1,-8.1,-0.4,4.0,-6.1,3.1,1.0
O=C(/C=C/c1cccc(Cl)c1)c1nc2ccccc2[nH]1,55.9*,-6.2,0.0,7.7,31.9,8.9
CCOC(=O)c1c(-c2cc(OC)c(OC)c(OC)c2)csc1N,0.7,20.8*,/,/,/,-5.0
CC[C@H]1c2[nH]c3ccccc3c2C[C@H]2C(=O)N(c3ccc(F)cc3)C(=O)N21,48.0*,-3.1,3.0,-11.5,-1.3,-8.2
O=C(COC(=O)COc1ccccc1)NC12CC3CC(CC(C3)C1)C2,-18.1,0.6,-3.4,-0.2,-3.8,1.8
